Source: ChEMBL document CHEMBL1145087 (J Med Chem, 2003)

Key:
[1] = target: T1, Mineralocorticoid receptor (Homo sapiens, UniProt P08235); assay: Inhibitory activity against human Mineralocorticoid receptor
T1 sequence (P08235 whole entry): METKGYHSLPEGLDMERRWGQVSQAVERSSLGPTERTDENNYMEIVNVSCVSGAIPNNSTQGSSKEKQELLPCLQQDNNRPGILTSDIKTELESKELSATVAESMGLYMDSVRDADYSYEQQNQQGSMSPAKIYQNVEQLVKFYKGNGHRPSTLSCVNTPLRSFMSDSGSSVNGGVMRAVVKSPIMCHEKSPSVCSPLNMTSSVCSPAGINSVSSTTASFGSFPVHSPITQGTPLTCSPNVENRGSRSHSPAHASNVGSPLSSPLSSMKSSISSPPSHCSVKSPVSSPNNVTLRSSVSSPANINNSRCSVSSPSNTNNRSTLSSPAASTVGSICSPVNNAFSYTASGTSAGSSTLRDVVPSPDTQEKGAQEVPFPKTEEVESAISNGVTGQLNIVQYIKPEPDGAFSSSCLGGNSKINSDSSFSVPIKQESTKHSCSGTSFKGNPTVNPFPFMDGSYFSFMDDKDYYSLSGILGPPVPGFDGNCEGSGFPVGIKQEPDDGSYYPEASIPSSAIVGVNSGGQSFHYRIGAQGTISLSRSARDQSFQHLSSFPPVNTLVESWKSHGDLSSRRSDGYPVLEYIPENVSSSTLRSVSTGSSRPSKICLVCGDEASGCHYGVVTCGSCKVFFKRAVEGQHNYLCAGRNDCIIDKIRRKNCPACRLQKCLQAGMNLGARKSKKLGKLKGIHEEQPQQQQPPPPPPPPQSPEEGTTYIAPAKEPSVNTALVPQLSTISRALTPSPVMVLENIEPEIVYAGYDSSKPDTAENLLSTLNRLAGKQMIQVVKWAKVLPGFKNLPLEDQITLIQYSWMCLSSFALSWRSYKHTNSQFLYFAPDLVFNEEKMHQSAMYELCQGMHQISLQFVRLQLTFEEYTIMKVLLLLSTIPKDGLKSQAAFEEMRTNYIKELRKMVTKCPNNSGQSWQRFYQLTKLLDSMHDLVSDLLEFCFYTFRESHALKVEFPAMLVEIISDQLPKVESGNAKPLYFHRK

[2] = target: T2, Mineralocorticoid receptor (Homo sapiens) (UniProt P08235); assay: Agonistic efficacy against human Mineralocorticoid receptor; assay type: functional
T2 sequence (whole entry): T1 sequence (P08235 whole entry)
How it was run: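 Cell-based cotransfection assay for hMR in 96-well format. Agonist activity is read as normalized LUC expression. Efficacy is expressed relative to the maximal LUC response to aldosterone.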

[3] = target: T3, Progesterone receptor (Homo sapiens) (UniProt P06401); assay: Percent agonistic effect towards human progesterone receptor in CV-1 cells; assay type: functional, cell-based
T3 sequence (whole entry): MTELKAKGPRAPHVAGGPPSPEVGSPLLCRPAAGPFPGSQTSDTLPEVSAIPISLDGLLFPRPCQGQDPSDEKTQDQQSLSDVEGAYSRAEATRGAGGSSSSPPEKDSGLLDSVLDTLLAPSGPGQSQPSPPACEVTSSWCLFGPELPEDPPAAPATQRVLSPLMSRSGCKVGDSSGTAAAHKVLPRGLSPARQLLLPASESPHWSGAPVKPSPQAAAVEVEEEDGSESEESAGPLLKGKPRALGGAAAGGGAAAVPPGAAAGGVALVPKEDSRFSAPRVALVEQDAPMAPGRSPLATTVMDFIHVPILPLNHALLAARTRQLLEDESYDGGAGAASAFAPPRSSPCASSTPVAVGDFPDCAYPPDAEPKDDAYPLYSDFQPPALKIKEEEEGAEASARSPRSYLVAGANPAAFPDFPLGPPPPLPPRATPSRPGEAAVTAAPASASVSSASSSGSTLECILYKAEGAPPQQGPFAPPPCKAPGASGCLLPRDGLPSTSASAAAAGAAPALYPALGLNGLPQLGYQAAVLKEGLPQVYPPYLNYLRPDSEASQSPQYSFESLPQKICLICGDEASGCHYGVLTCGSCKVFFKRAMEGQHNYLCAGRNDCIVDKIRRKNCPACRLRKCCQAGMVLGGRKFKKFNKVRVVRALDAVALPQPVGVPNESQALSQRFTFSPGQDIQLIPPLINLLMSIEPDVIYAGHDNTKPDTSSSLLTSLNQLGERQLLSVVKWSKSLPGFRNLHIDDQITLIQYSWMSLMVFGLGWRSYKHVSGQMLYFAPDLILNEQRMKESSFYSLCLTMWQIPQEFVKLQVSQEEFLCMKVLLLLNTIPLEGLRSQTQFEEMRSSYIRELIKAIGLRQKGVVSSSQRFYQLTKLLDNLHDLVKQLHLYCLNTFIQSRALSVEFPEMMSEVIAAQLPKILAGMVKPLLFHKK

Progesterone receptor = target: T4, Progesterone receptor (Homo sapiens, UniProt P06401); assay: Binding affinity towards human progesterone receptor A isoform using progesterone as radioligand
T4 sequence (P06401 whole entry): T3 sequence (whole entry)

Homo sapiens [4] = species: Homo sapiens; assay: Relative potency for human androgen and progesterone receptors
Homo sapiens [5] = species: Homo sapiens; assay: Relative potency for human glucocorticoid and progesterone receptors
Androgen receptor = target: T5, Androgen receptor (Homo sapiens, UniProt P10275); assay: biochemical
T5 sequence (P10275 whole entry): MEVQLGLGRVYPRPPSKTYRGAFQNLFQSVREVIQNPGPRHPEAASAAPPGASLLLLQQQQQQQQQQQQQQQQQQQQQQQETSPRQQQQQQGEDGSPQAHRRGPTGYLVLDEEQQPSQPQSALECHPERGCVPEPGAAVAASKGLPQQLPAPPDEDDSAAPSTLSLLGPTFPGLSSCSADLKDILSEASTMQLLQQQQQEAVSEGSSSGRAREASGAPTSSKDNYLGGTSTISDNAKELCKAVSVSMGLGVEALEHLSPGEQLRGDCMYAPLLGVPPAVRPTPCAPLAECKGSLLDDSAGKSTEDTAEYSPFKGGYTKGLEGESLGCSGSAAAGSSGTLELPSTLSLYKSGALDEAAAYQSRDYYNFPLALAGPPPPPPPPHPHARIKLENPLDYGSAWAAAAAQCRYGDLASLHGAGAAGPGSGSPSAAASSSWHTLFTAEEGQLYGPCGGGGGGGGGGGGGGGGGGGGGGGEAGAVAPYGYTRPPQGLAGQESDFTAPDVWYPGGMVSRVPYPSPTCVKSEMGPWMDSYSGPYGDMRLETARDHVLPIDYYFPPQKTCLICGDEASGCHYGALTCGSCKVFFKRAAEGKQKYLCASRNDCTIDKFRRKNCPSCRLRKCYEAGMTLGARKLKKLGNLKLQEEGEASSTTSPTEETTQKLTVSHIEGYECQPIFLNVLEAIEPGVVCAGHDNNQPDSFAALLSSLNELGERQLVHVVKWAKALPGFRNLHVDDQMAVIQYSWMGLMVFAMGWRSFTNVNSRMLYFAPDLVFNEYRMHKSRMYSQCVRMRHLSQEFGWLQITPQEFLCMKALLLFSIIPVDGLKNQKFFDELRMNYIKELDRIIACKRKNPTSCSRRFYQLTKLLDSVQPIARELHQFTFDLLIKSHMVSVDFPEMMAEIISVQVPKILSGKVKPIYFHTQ

Row | Efficacy [2] [%] | Efficacy [3] [%] | Ki (Progesterone receptor) [nM] | Ratio (Homo sapiens [4]) | Ratio (Homo sapiens [5]) | Ki (Androgen receptor) [nM] | SMILES | IC50 [1] [nM]
1 | 70 | 163 | 1.5 | > 1000 | 212 | 960 | CC1=CC(C)(C)Nc2ccc3c(c21)/C(=C/c1ccccc1C)Oc1c(F)cccc1-3 | 1850
2 | > 20 | 171 | 0.61 | 429 | 119 | 1460 | CC1=CC(C)(C)Nc2ccc3c(c21)/C(=C/c1ccccc1)Oc1c(F)cccc1-3 | 
3 | 50 | 161 | 2.3 | > 1000 | 39 | 1590 | CCc1ccccc1/C=C1\Oc2ccc(F)cc2-c2ccc3c(c21)C(C)=CC(C)(C)N3 | 334

Row | SMILES | Efficacy [2] [%] | Efficacy [3] [%] | Ki (Progesterone receptor) [nM] | Ratio (Homo sapiens [4]) | Ratio (Homo sapiens [5]) | Ki (Androgen receptor) [nM] | IC50 [1] [nM]
4 | CC1=CC(C)(C)Nc2ccc3c(c21)/C(=C/c1ccncc1C)Oc1ccc(F)cc1-3 | 71 | 138 | 1.4 | > 1000 | 54 | > 1000 | 363
5 | CC1=CC(C)(C)Nc2ccc3c(c21)/C(=C/c1ccsc1)Oc1ccc(F)cc1-3 | 63 | 174 | 1.3 | 303 | 141 | 669 | 1900
